Screening results (PubChem BioAssay)
Hits are enriched below; roughly 3.1% of the tested compounds scored in any of these assays.
GPR7 antagonist = GPR7 receptor antagonists, primary screen, cell-based, fluorescence, single concentration; Neuropeptides B/W receptor type 1 (Homo sapiens), P48145; inhibition, % at 4.4 µM; GPR7-expressing cells, fluorescence antagonist assay; AID 1861, 2009; 1.1% of 290,000 active; in the data active = inhibition above about 16%, passing the limit was not always enough;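 also: cells stimulated with the agonist NPW; 0% = agonist with vehicle and 100% = vehicle without agonist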
OX1R antag-1 = OX1R (HCRTR1) antagonists, primary screen, fluorescence, CHO/OX1R cells, Fluo-8 calcium, orexin A. AID 434989, 2010. 0.43% of 330,000 active. Orexin/Hypocretin receptor type 1 (Homo sapiens), O43613. inhibition, % at 5 µM. Fluo-8 calcium fluorescence;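 active = inhibition above its plate's threshold, mean inhibition of all tested compounds on the plate plus 3 SD, cut at about 37% in these data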;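 also: 0% = orexin A challenge wells and 100% = SB-334867-A antagonist wells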
Target sequence (O43613 whole entry, looked up): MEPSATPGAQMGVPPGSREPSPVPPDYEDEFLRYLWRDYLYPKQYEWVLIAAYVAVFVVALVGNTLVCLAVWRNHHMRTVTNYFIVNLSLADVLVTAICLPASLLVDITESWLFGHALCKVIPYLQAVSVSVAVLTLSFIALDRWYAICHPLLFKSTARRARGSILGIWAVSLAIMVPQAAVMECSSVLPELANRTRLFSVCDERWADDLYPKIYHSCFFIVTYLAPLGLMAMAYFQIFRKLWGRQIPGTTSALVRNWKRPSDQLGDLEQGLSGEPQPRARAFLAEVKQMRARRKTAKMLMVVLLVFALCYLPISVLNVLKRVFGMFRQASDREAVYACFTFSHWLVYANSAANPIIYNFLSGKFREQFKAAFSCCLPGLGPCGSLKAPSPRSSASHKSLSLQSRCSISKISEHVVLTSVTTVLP
OX1R antag-2 = antagonists of human orexin 1 receptor (OX1R) | Orexin/Hypocretin receptor type 1 (Homo sapiens), O43613 | OX1R-expressing cells, FRET antagonist read-out | inhibition, % at 6.6 µM | 1.8% of 330,000 active; in the data active = inhibition mostly above about 38%, no sharp cut-off; inactive = mostly below about 40%;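 also: 0% = agonist challenge alone and 100% = reference antagonist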
GalR3 antag = GalR3 antagonists in HEK293 cells, primary screen, cell-based, fluorescence readout | AID 651719, 2012 | HEK293 GalR3-CNG cAMP membrane potential fluorescence; galR3 body fused to GalR1 C-terminus | Galanin receptor type 3 (Homo sapiens), O60755 | inhibition, % at 3 µM | 0.44% of 360,000 active;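 active = inhibition above the screen-wide average plus 3 SD, cut at about 13% in these data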;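 also: forskolin and galanin both at EC90 stimulate the cells; cAMP rise reported by CNG channel membrane potential dye signal; 0% = forskolin plus galanin with DMSO and 100% = forskolin alone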
CHO parental Ca = ATP-evoked calcium signal inhibitors, parental CHO, primary screen, counter-screen for OX1R antagonist project, cell-based, fluorescence, Fluo-8 calcium dye; parental CHO-K1, ATP-induced calcium, Fluo-8 fluorescence; 0.63% of 330,000 active; inhibition, % at 5.6 µM;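 active = inhibition above that plate's mean sample inhibition plus 3 SD, cut at about 26% in these data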;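 also: 0% = ATP-challenged DMSO wells and 100% = DMSO wells without ATP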
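Test system: parental CHO cells; detection: calcium-sensitive Fluo-8 fluorescence; evaluation: percent inhibition of calcium signal; also added: ATP as calcium-mobilizing challenge; repeats: one well per compound; control set: ATP-challenged DMSO wells low, unchallenged DMSO wells high; compound: single nominal dose of 5.6 µM per compound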
* hit, by the source's call; / = no result shown.

SMILES | GPR7 antagonist | OX1R antag-1 | OX1R antag-2 | GalR3 antag | CHO parental Ca
C=C(C)CN1CCN(c2ccc(N3C(=O)CCCC3=O)cc2[N+](=O)[O-])CC1 | 14 | -16 | 16 | 9 | 1
O=S(=O)(Nc1c(O)ccc2ccccc12)c1ccccc1 | / | 6 | 64* | -3 | -27
CCCCN(CC)CCCNC(=O)C1CCN(c2ncnc3c2sc2cccc(F)c23)CC1 | -4 | -11 | 62* | -3 | -15
Cc1c(CN2CCC(CO)(Cc3cccc(C(F)(F)F)c3)CC2)c2ccccc2n1C | 16 | -21 | 1 | -6 | -2
c1cncc(-c2nc(NCC3CCCO3)c3ccccc3n2)c1 (stereo not given) | 5 | -16 | 31 | / | -4
CCc1nc2ccc(C(=O)N3CCN(C(=O)c4ccco4)CC3)cn2c1N(CCC(C)C)CCN(C)C | / | / | / | 1 | /
CC(Sc1nc2ccccc2c(=O)n1CCCN1CCOCC1)C(=O)N1CCc2ccccc21 (stereo not given) | / | / | / | 8 | /
O=C(CCN1C(=O)/C(=C/c2ccc3c(c2)OCO3)SC1=S)Nc1cccc(C(=O)O)c1 | -4 | -5 | 10 | -7 | 4
CCc1nc2c(OCc3ccc(Cl)cc3Cl)cccn2c1N(C)C(=O)C1CC1 | / | / | / | -2 | /
COc1cccc(/C=N/NC(=O)c2cc3c(OC)cccc3[nH]2)c1OC | 4 | -5 | 67* | -2 | -18
CC(SCC(=O)Nc1ccc(S(=O)(=O)N2CCCCC2)cc1)C(=O)O (stereo not given) | 19* | -6 | 12 | 2 | -17
CN(c1cccc(NC(=O)c2ccc(N(C)S(=O)(=O)c3ccccc3)cc2)c1)S(C)(=O)=O | 6 | 67* | 21 | -7 | 62*
CCOC(=O)c1c(C)[nH]c2c1cc(O)c1ccccc12 | 4 | -8 | 43* | -2 | 2
O=[N+]([O-])c1ccc(CN2CCCCCC2)cc1 | -9 | -12 | 23 | -10 | -4
CCNC(=O)C1CCCN(C(=O)Cc2cccs2)CC1 (stereo not given) | / | / | / | -1 | /
COc1ccc(C(=O)NCC(=O)N=Nc2c(O)n(C)c3ccccc23)cc1OC | -5 | -7 | 57* | 6 | -23
CCCn1c2ccccc2c2cnn(CC(=O)NC3CCN(Cc4ccccc4)CC3)c(=O)c21 | -7 | -34 | 12 | -8 | -24
COC(=O)[C@]12C[C@H](CC(=O)NCc3cccc4ccccc34)C(=O)N(Cc3ccccc3)C1=C[C@H](C(C)(C)C)O[C@@H]2C | / | / | / | 2 | /
Cn1c(-c2cccc([N+](=O)[O-])c2)cnc1NCc1ccc(C#N)cc1 | 7 | -22 | 29 | -2 | 3
CS(=O)(=O)c1ncc(Cl)c(C(=O)Nc2ccc(N3CCOCC3)cc2)n1 | 1 | 11 | 58 | / | 16
Cc1cc(NC(=O)c2cc3cccc([N+](=O)[O-])c3[nH]2)ccc1F | -1 | 6 | 46* | 1 | 5
CCN(CC(=O)Nc1cc(S(=O)(=O)N2CCCCC2)ccc1Cl)Cc1ccccc1 | / | -27 | 15 | -7 | 27
O=S(=O)(c1ccccc1)N(CC1CO1)c1cccc2ccccc12 (stereo not given) | -2 | 12 | 67* | -1 | -16
Cc1cc(-c2ccc(C)c(S(=O)(=O)NCc3cccc(Br)c3)c2)on1 | 14 | 9 | 38* | 2 | 3
O=C(COC(=O)CCc1ccccc1)NC1CCS(=O)(=O)C1 (stereo not given) | / | -9 | 19 | -5 | 3
SMILES | GPR7 antagonist | OX1R antag-1 | OX1R antag-2 | GalR3 antag | CHO parental Ca
O=C(NN=C1c2ccccc2-c2ccccc21)c1ccccc1Br | 6 | 24 | 49* | -6 | -20
NNC(=O)c1sccc1OCc1ccc(Cl)cc1Cl | 20* | -44 | 14 | -9 | -29
COc1cc(C(=O)NCCCN(C)C)ccc1OCC(=O)Nc1cccc(C(F)(F)F)c1 | 0 | -1 | 10 | -1 | 4
Cc1cccc2c1ncc1c(=O)n(-c3ccccc3)[nH]c12 | 8 | -18 | 15 | -12 | -11
NC(=O)CSc1nnc(-c2ccc([N+](=O)[O-])cc2)o1 | -9 | -11 | 55* | 0 | 12
Cc1ccccc1OCCOC(=O)c1ccc(S(=O)(=O)N2CCCC2)cc1 | / | 11 | 9 | -3 | 30*
COc1ccc(C2C3=C(CC(C)(C)CC3=O)Nc3cc4c(cc32)OCO4)cc1 (stereo not given) | -3 | -21 | 7 | -3 | -8
O=C1C=C(Nc2ccc(F)cc2)c2ccccc2C1=O | / | -9 | 50* | -4 | -3
CC1(Cc2ccc(OC(F)(F)F)cc2)C(=O)Nc2ccc(S(=O)(=O)NC3CCCCC3)cc21 (stereo not given) | / | / | / | -3 | /
CCOC(=O)c1c(-c2ccccc2)nnn1-c1nc(OCC)nc(N2CCCCC2)n1 | -1 | -25 | 7 | -4 | 52*
COCCNC(=O)CSc1nnc(-c2ccccc2F)n1Cc1ccccc1 | 12 | -3 | 9 | -7 | -7
CC(C)CC1C(=O)N(Cc2cn(Cc3ccco3)nn2)CCS(=O)(=O)N1Cc1ccc(-c2ccc(F)nc2)cc1 (stereo not given) | / | / | / | -6 | /
CCc1ccccc1NC(=O)CN1CCN(C(=O)CCC(=O)N2CCC(c3ccccc3)=N2)CC1 | / | -38 | 3 | 4 | -29
Cc1cc(F)ccc1S(=O)(=O)N1CCCOC1CNC(=O)C(=O)NCCc1ccccc1 (stereo not given) | -13 | -8 | 51 | -4 | -27
COCCNC(=O)c1ccc2c(c1)C(=O)c1ccccc1-2 | 9 | -20 | 37* | -15 | -10
COC(=O)c1ccc(-c2n[nH]c(=O)c3ccccc23)cc1 | -10 | -11 | 43* | -2 | 1
O=C(CCC(=O)c1ccc(F)cc1)NCc1ccccc1C(F)(F)F | -14 | -18 | 9 | -7 | -16
O=C(COC(=O)c1ccccc1C(=O)c1ccc(Cl)c([N+](=O)[O-])c1)NC1CCCCCC1 | 30* | 48* | 21 | -4 | 39*
Cc1ccc(C)c(S(=O)(=O)N2CCCC2CNC(=O)c2ccc([N+](=O)[O-])cc2)c1 (stereo not given) | / | -31 | 54* | -1 | -2
COC(=O)[C@H](CC(C)C)N(Cc1ccccc1)S(=O)(=O)N(Cc1ccc(OC)cc1)[C@@H](CC(C)C)C(=O)OC | / | 7 | 11 | -6 | -17
S=C(NCc1ccc(Cl)cc1Cl)NC1CCCCC1 | -8 | 8 | 11 | -4 | 28*
O=C(Nc1ccccc1)c1ccc2nc(-c3ccco3)c(-c3ccco3)nc2c1 | -1 | 71* | 102* | -1 | -24
COc1ccccc1/C=N/NC(=O)C(=O)Nc1ccccc1OC(F)(F)C(F)F | -7 | 1 | 50 | -1 | -9
